Data taken from ChEMBL document CHEMBL2021854, “2-Aminopyrimidine based 4-aminoquinoline anti-plasmodial agents. Synthesis, biological activity, structure-activity relationship and mode of action studies” (Eur J Med Chem, 2012).
Values after ≈ are worked out from the molar mass of the structure shown.

Key:
Plasmodium falciparum [1] = experiment: Antiplasmodial activity chloroquine-sensitive Plasmodium falciparum 3D7 infected in human A+ erythrocytes assessed as inhibition of [3H]-hypoxanthine incorporation after 24 hrs by scintillation counting; assay type: functional, organism-based
Plasmodium falciparum [2] = experiment: Resistant factor, ratio of IC50 for chloroquine-resistant Plasmodium falciparum K1 to IC50 for chloroquine-sensitive Plasmodium falciparum 3D7; assay type: functional
In short: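 Resistance factor computed as IC50 against K1 divided by IC50 against 3D7, both from the [3H]hypoxanthine incorporation assay.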

Plasmodium falciparum [3] = experiment: Antiplasmodial activity chloroquine-resistant Plasmodium falciparum K1 infected in human A+ erythrocytes assessed as inhibition of [3H]-hypoxanthine incorporation after 24 hrs by scintillation counting; assay type: functional, organism-based
[4] = Inhibition of beta-hematin formation assessed as Ferriprotoporphyrin IX biomineralisation at 1 mg/ml after 24 hrs; assay type: functional
In short: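 Hemin chloride (0.5 mg/ml in DMSO) mixed with 0.5 M sodium acetate buffer pH 4.4 and drug or solvent control, incubated 37 °C for 24 h. Pellet washed with DMSO to remove unreacted hemin, dissolved in 0.1 N NaOH, absorbance read at 405 nm; percent inhibition relative to control. Highest concentration tested 1 mg/ml.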

[5] = test system: Feline infectious peritonitis virus; experiment: Antiviral activity against FIPV infected in cat CRFK cells assessed as inhibition of virus-induced cytopathic effect after 4 days by colorimetric formazan-based MTS assay; assay type: functional, cell-based; settings: Alphacoronavirus 1, CRFK, 96 h
[6] = Cytotoxicity against cat CRFK cells assessed as cell viability by colorimetric formazan-based MTS assay; set-up: species or system Felis catus; settings: CRFK cells
Felid alphaherpesvirus 1 = experiment: Antiviral activity against Feline herpesvirus infected in cat CRFK cells assessed as inhibition of virus-induced cytopathic effect after 4 days by colorimetric formazan-based MTS assay; assay type: functional, organism-based; settings: Felid alphaherpesvirus 1, CRFK, 96 h
HeLa = experiment: Cytotoxicity against human HeLa cells assessed as cell viability by colorimetric formazan-based MTS assay
[7] = test system: Vesicular stomatitis virus; experiment: Antiviral activity against Vesicular stomatitis virus infected in HEL cells assessed as inhibition of virus-induced cytopathogenicity after 4 days; assay type: functional, organism-based; settings: 96 h
In short: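 Confluent HEL or HeLa monolayers infected with 100 CCID50 of virus in the presence of varying compound concentrations.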

[8] = Cytotoxicity against human HEL cells assessed as minimum compound concentration required to causes microscopically detectable alteration of normal cell morphology; assay type: cell-based
In short: (§1)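 Confluent, non-proliferating cell cultures were exposed to the compounds. The endpoint was the minimum concentration producing a microscopically detectable alteration of normal cell morphology.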

[9] = Cytotoxicity against MDCK cells assessed as minimum compound concentration required to causes microscopically detectable alteration of normal cell morphology; assay type: cell-based, Canis lupus familiaris; settings: dog; in short: as §1
Influenza B virus [10] = experiment: Antiviral activity against Influenza B virus infected in MDCK cells assessed as inhibition of virus-induced cytopathogenicity after 4 days by colorimetric formazan-based MTS assay; assay type: functional, organism-based; settings: 96 h
Influenza B virus [11] = experiment: Antiviral activity against Influenza B virus infected in MDCK cells assessed as reduction visual scoring of virus-induced cytopathogenicity after 4 days; assay type: functional, organism-based; settings: 96 h
In short: (§2)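 MDCK monolayers infected with 100 CCID50 of influenza A (H1N1 or H3N2) or influenza B, with varying compound concentrations. Cytopathicity read when untreated infected controls reached complete CPE.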

Influenza A virus [12] = experiment: Antiviral activity against Influenza A virus H3N2 infected in MDCK cells assessed as inhibition of virus-induced cytopathogenicity after 4 days by colorimetric formazan-based MTS assay; assay type: functional, organism-based; settings: 96 h
MDCK = experiment: Cytotoxicity against MDCK cells assessed as cell viability by colorimetric formazan-based MTS assay; set-up: species or system Canis lupus familiaris; settings: dog, mdck
In short: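 Cytotoxicity on MDCK cells; 50% cytotoxic concentration from cell viability measured by colorimetric formazan-based MTS assay.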

Influenza A virus [13] = experiment: Antiviral activity against Influenza A virus H1N1 infected in MDCK cells assessed as inhibition of virus-induced cytopathogenicity after 4 days by colorimetric formazan-based MTS assay; assay type: functional, organism-based; settings: 96 h
Influenza A virus [14] = experiment: Antiviral activity against Influenza A virus H1N1 infected in MDCK cells assessed as reduction visual scoring of virus-induced cytopathogenicity after 4 days; assay type: functional, organism-based; settings: 96 h; in short: as §2
Influenza A virus [15] = experiment: Antiviral activity against Influenza A virus H3N2 infected in MDCK cells assessed as reduction visual scoring of virus-induced cytopathogenicity after 4 days; assay type: functional, organism-based; settings: 96 h; in short: as §2

| SMILES | IC50 (Plasmodium falciparum [1]) | Ratio IC50 (Plasmodium falciparum [2]) | IC50 (Plasmodium falciparum [3]) | inhibition [4] | other results |
| --- | --- | --- | --- | --- | --- |
| CCOC(=O)c1c(C)nc(NCCCCCCCNc2ccnc3cc(Cl)ccc23)nc1-c1ccccc1 | 1.13 µM | 0.544 | 0.618 µM | 89% |  |
| N[C@H]1C(C(=O)O)=CC=C[C@@H]1O |  |  |  |  | EC50 [5]: 8.1 µg/mL (≈ 52.2 µM); CC50 [6]: > 100 µg/mL; EC50 (Felid alphaherpesvirus 1): 5.2 µg/mL (≈ 33.5 µM) |
| Cc1nc(NCCCCNc2ccnc3cc(Cl)ccc23)nc(-c2cccc([N+](=O)[O-])c2)c1C(=O)OC(C)C | 0.697 µM | 0.2756 | 0.192 µM | 92% |  |
| CC(=O)N[C@H]1[C@@H](OP(=O)(O)OP(=O)(O)OC[C@H]2O[C@@H](n3ccc(=O)[nH]c3=O)[C@H](O)[C@@H]2O)O[C@H](CO)[C@@H](O)[C@@H]1O[C@@](C)(OP(=O)(O)O)C(=O)O |  |  |  |  | EC50 [5]: 1.5 µg/mL (≈ 1.93 µM); CC50 [6]: 15.8 µg/mL (≈ 20.4 µM); EC50 (Felid alphaherpesvirus 1): 0.8 µg/mL (≈ 1.03 µM) |
| Nc1nc2c(ncn2COCCO)c(=O)[nH]1 [ACYCLOVIR] |  |  |  |  | CC50 (HeLa): 541 µM; EC50 [7]: > 250 µM; MCC [8]: > 250 µM |
| NC12CC3CC(CC(C3)C1)C2 [AMANTADINE] |  |  |  |  | MCC [9]: > 200 µM; EC50 (Influenza B virus [10]): > 200 µM; EC50 (Influenza B virus [11]): > 200 µM; EC50 (Influenza A virus [12]): 4.1 µM; CC50 (MDCK): > 200 µM; EC50 (Influenza A virus [13]): 154 µM; EC50 (Influenza A virus [14]): 89 µM; EC50 (Influenza A virus [15]): 5 µM |
| CCOC(=O)c1c(C)nc(NCCCCCCCCNc2ccnc3cc(Cl)ccc23)nc1-c1ccccc1 | 0.252 µM | 2.047 | 0.516 µM | 56% |  |
| CCOC(=O)c1c(C)nc(NCC(C)Nc2ccnc3cc(Cl)ccc23)nc1-c1ccccc1 (stereo not drawn) | 15.9 µM | 1.7683 | 28.1 µM | 35% |  |
| CCOC(=O)c1c(C)nc(NCCCCCCCCCCCCNc2ccnc3cc(Cl)ccc23)nc1-c1ccccc1 | 0.265 µM | 3.22 | 0.854 µM |  |  |
| C[C@H]1[C@H](OC(=O)CCC(=O)O)O[C@@H]2O[C@@]3(C)CC[C@H]4[C@H](C)CC[C@@H]1[C@@]24OO3 [ARTESUNATE] | 0.0053 µM | 0.5418 | 0.0028 µM |  |  |
| Cc1nc(NCCCNc2ccnc3cc(Cl)ccc23)nc(-c2ccccc2[N+](=O)[O-])c1C(=O)OC(C)C | 1.96 µM | 0.1173 | 0.229 µM | 89% |  |
